In PubChem BioAssay:
A number with no mark means an inactive call. Inconclusive results are not listed. The source made the active and inactive calls.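 How the source made its calls, unless noted: active means inhibition over a set limit, the all-compound mean plus 3 SD, in both replicate runs; inconclusive means over that limit in just one replicate run; inactive means at or under that limit in both runs.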

What was measured:
[1] = S. cerevisiae growth inhibition in permissive medium (OD615), pilot counter-assay for S. cerevisiae lifespan shortening project, permissive growth control (AID 705;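 active means growth inhibition above 25% in both replicates, a cutoff set 3 SD above the mean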); conditions: OD615, 24 h, at 10 µM, stronger effect = higher value
Summary of the method: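 Material: engineered DeaD yeast; Compound: one dose 10 µM, DMSO 0.25% final; Detection: absorbance (optical density) at 615 nm; Buffer or medium: permissive raffinose/galactose medium; Timing: 24 h exposure, 30 °C.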

[2] = S. cerevisiae growth inhibition in restrictive medium, OD615, pilot screen, restrictive growth control, yeast lifespan reduction project (AID 706;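 active means growth inhibition above a set limit, 3 SD over mean compound inhibition, in both replicates, cut at about 43% in these data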;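 further: modified DeaD lifespan yeast strain shifted to restrictive glucose medium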); conditions: OD615, 48 h, at 10 µM, stronger effect = higher value
Summary of the method: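 Buffer or medium: restrictive glucose medium (CSMM-D); test system: modified S. cerevisiae; doses: single dose of 10 µM compound final, 0.25% DMSO; schedule: 48 h compound exposure at 30 °C; detection: absorbance (optical density) measured at 615 nm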

[3] = doxorubicin toxicity protection in MRP-1 cells – H69AR cells, CellTiter-Glo, duplicate, MRP-1 activator project, pilot screen (AID 807;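 active means viability increase at or above a cutoff of the median across tested compounds plus 3 SD, cut at about 8.5% in these data, passing the limit was not always enough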;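 further: compound pretreatment 18-22 h then 72 h combined with doxorubicin; 0% = doxorubicin alone and 100% = vehicle without doxorubicin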); conditions: H69AR viability with doxorubicin, CellTiter-Glo luminescence; at 10 µM; stronger effect = higher value
[4] = viability of HCT116 without oncogenic beta-catenin – human colon tumor cells, pilot screen (AID 823;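 active means cell viability at or below a set limit in both duplicate runs, the limit being the all-compound median minus 4 SD, cut at about 23% in these data, passing the limit was not always enough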;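 further: 0% = wells killed by 20 µM Hyamine and 100% = untreated DMSO cell wells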); conditions: HCT116 beta-catenin knockout viability, CellTiter-Glo, 60 h; at 10 µM; stronger effect = lower value
[5] = viability of PTEN-null HCT116 cells – cell-based, HCT116 clonal line, CellTiter-Glo, pilot screen (AID 824;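 active means viability at or below 27.92% in each of two runs, the all-compound median minus 4 SD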;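 further: 0% = 20 µM Hyamine control and 100% = vehicle cell control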); conditions: HCT116 PTEN-deleted viability, 60 h, at 10 µM, stronger effect = lower value
[6] = RAM pathway blockade in budding yeast – dse1pr::URA3 reporter, 5-FOA selection, pilot screen (AID 869);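 further: 0% = DMSO wells with no growth and 100% = 10 µM 1-NA-PP1 with full growth; RAM network block rescues cells from 5-FOA so hits raise OD615 growth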; conditions: S. cerevisiae dse1pr::URA3 5-FOA growth, OD615, 2 d; at 10 µM; stronger effect = higher value; strain carries analog-sensitive mutant Cbk1 kinase
[7] = RAM signaling pathway blockade in yeast – S. cerevisiae, Pdr1DBD-CYC8 efflux-inhibited sensitized strain, primary screen (AID 1298;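 active means RAM network inhibition above 8.4% in each of two replicates, 3 SD over the compound average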;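 further: 0% = DMSO untreated cells without growth and 100% = 10 µM 1-NA-PP1 full growth; higher means more yeast growth rescued from 5-FOA killing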); conditions: S. cerevisiae cbk1-as DSE1-URA3 strain, 5-FOA growth OD615, 2 d; at 50 µM; stronger effect = higher value

| Compound | growth inhibition [1] [%] | growth inhibition [2] [%] | viability increase [3] [%] | viability [4] | viability [5] | inhibition [6] [%] | RAM network inhibition [7] [%] |
| --- | --- | --- | --- | --- | --- | --- | --- |
| COCCNC(=O)C1CCN(S(=O)(=O)c2ccccc2)CC1 | -2.1 | -7.54 | -1.38 | 101% | 93.7% | -0.045 | 2.93 |
| CC(C)c1nnc(NC(=O)CN2C(=O)c3ccccc3C2=O)s1 | -5.71 | -6.92 | -1.95 | 96.3% | 89.1% | 1.61 | 3.84 |
| Cn1nc(-c2ccc(Cl)cc2)c2cc(C(=O)NCCCN3CCCC3)sc21 | -5.71 | 4.49 | -8.31 | 2.27% (active) | 1.95% (active) | 1.23 | 0.73 |
| Cc1cccc(CSc2nnc(Cn3c(=O)sc4ccccc43)n2C)c1 | -2.34 | 1.82 | -1.45 | 86.4% | 87.3% | -0.065 | 4.9 |
| CCN1CCN(C(=O)CSCc2nc(-c3ccc(OC)c(OC)c3)oc2C)CC1 | -3.83 | -7.22 | -1.52 | 101% | 101% | 0.475 | 1.3 |
| COc1ccc(S(=O)(=O)Cc2ccc(C(=O)N3CCN(c4ncccn4)CC3)o2)cc1 | -2.81 | 4.27 | -2.72 | 106% | 103% | 2.58 | 2.27 |
| CCOC(=O)N1CCC(N2CC34C=CC(O3)C(C(=O)Nc3ccc(OCC)cc3)C4C2=O)CC1 (configuration not stated) | 0.885 | 0.91 | 2.9 | 108% | 112% | 0.595 | 3.14 |
| CC(C)NC(=O)NC(=O)COc1ncnc2sccc12 | -4.68 | -7.55 | -1.28 | 97.6% | 105% | 1.22 | 2.67 |
| N#Cc1c2n(c3c(-c4ccccc4)ncnc13)CCC2 | -12.9 | -11.2 | -2.25 | 104% | 98.7% | 2.73 | 3.93 |
| O=C1c2ccccc2C(=O)N1CCc1nc2ccccc2c(=O)n1Cc1ccco1 | -8.88 | -1.42 | -3.47 | 89.7% | 88.6% | 1.29 | 1.59 |
| O=C(CN(C1CCCCC1)S(=O)(=O)c1ccc(F)cc1)NCCCO | -6.21 | 2.23 | -0.51 | 103% | 98.1% | 1.75 | 1.27 |
| CC1CC=C2C(C#N)=C(N)C(C#N)(C#N)C(c3cccs3)C2C1 (configuration not stated) | -11 | -6.39 | -4.25 | 85.5% | 85.7% | 2.66 | 3.84 |
| COc1ccc(-c2noc(Cc3cccs3)n2)cc1 | 0.04 | 3.45 | -2.47 | 102% | 93.3% | 2.76 | 4.89 |
| COc1ccc(C(=O)Nc2nncs2)cc1S(=O)(=O)N1CC(c2ccccc2)CC1=O (configuration not stated) | -12.7 | 18 | 0.31 | 101% | 87% | 0.92 | 3.31 |
| COc1ccc(CC(=O)Nc2oc(-c3ccccc3)c(-c3ccccc3)c2C#N)cc1OC | -6.81 | -2.63 | -0.77 | 76.9% | 68.2% | 1.75 | 8.44 |
| CCCC(=O)Nc1ccc(N2CCCCC2)cc1 | -9.5 | -9.51 | -2.5 | 87.2% | 94.4% | 3.02 | 5.92 |
